From ChEMBL document CHEMBL4699497, “Synthesis of indole-tethered [1,3,4]thiadiazolo and [1,3,4]oxadiazolo[3,2-a]pyrimidin-5-one hybrids as anti-pancreatic cancer agents” (Bioorg Med Chem Lett, 2020)

Tested on: PANC-1
Assay: Cytotoxicity against human PANC1 cells assessed as reduction in cell viability measured after 48 hrs by MTS assay
Format: functional, cell-based
Conditions: for IC50: PANC-1, 48 h
Method in brief: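 Human PANC-1 pancreatic cancer cells exposed to a range of doses of each compound for 48 h. Surviving cells quantified by MTS viability read-out, and IC50 derived from the dose-response curves.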

SMILES	IC50 [µM]	inhibition
Cc1cc2ccccc2n1-c1cnc2sc(-c3ccc(Br)cc3)nn2c1=O	> 100	
O=c1c(-n2ccc3ccccc32)cnc2sc(-c3ccccc3Cl)nn12	> 100	
Cc1cc2ccccc2n1-c1cnc2sc(-c3ccccc3)nn2c1=O	> 100	
O=c1c(-n2ccc3ccccc32)cnc2sc(-c3ccc(Cl)cc3)nn12	> 100	
Cc1cc2ccccc2n1-c1cnc2oc(-c3ccc(Cl)cc3)nn2c1=O	40	Dose-dependent effect
O=c1c(-n2ccc3ccccc32)cnc2oc(-c3ccccc3)nn12	21.1	Dose-dependent effect
O=c1c(-n2ccc3ccccc32)cnc2sc(-c3cccc(Cl)c3)nn12	> 100	
O=c1c(-n2ccc3ccccc32)cnc2sc(-c3ccccc3)nn12	> 100	
O=c1c(-n2ccc3ccccc32)cnc2sc(-c3ccc(Br)cc3)nn12	> 100	
O=c1c(-n2ccc3ccccc32)cnc2oc(-c3ccc(Br)cc3)nn12	90.5	Dose-dependent effect
O=c1c(-n2ccc3ccccc32)cnc2oc(-c3ccccc3Cl)nn12	7.7	Dose-dependent effect
O=c1c(-n2ccc3ccccc32)cnc2sc(-c3cccc(Br)c3)nn12	> 100	
Nc1ccn([C@@H]2O[C@H](CO)[C@@H](O)C2(F)F)c(=O)n1 [GEMCITABINE]	> 500	
O=c1c(-n2ccc3ccccc32)cnc2oc(-c3ccc(Cl)cc3)nn12	94.9	Dose-dependent effect
Cc1cc2ccccc2n1-c1cnc2sc(-c3cccc(Br)c3)nn2c1=O	> 100	
Cc1cc2ccccc2n1-c1cnc2sc(-c3ccccc3Cl)nn2c1=O	> 100	
